Two compounds from paper PMC7159910 (Science Advances, 2020) can be followed below.

Experiment [1] concerns PHF20L1 expression in MDA-MB-231 cells. In words: Western blotting of PHF20L1 in cells exposed to CoCl2. Format: cell-based, human. Particulars: MDA-MB-231 cells exposed to CoCl2. An outline of the steps: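 MDA-MB-231 cells, grown in L-15 medium with 10% FBS at 37°C without CO2, treated with CoCl2 as hypoxia mimic; lysates immunoblotted for PHF20L1 and for HIF1α as hypoxia marker.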
On the technique in general: Immunoblotting shows a protein as a band on a membrane.

In experiment [2] the target is PHF20L1 TUDOR domain. In words: ITC.

For the compound `[Cl][Co][Cl]` [CoCl2, cobalt chloride], the “induction of PHF20L1 protein by hypoxia activator” value in experiment [1] is on record as “PHF20L1 was indeed induced”.

H3K27me2 peptide (ITC): the Kd in experiment [2] is 73.6 µM.

Usually Kd stands for the equilibrium constant for the complex coming apart. Higher therefore signals weaker binding.
